# Source: PubChem (several laboratories)
# WT yeast gro inh: growth inhibition of WT yeast, mitochondrial fusion screen | 190,000 tested, 2.1% active | inhibition, % at 10 µM | AID 1362 | mitochondrial fusion phenotypic screen, WT strain; in the data active means inhibition above about 58%; tested in S. cerevisiae
# eIF4E-4G inh: inhibitors of eIF4E and eIF4G interaction in translation initiation; TR-FRET eIF4E-eIF4GI(517-606) binding, 2 h; 220,000 tested, 0.37% active; inhibition, % at 21.7 µM;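 further: 0% = full FRET control wells and 100% = background wells lacking eIF4GI fragment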
# EBV gp42 inh: blocks Epstein-Barr virus glycoprotein 42 binding; Q1HVG2; Fluorescence polarization binding assay, mP read-out; inhibition, % (tested at 21.74 µM); 220,000 tested, 0.42% active; AID 1085; in the data active means inhibition above about 50%
# Target sequence (Q1HVG2 whole entry, looked up): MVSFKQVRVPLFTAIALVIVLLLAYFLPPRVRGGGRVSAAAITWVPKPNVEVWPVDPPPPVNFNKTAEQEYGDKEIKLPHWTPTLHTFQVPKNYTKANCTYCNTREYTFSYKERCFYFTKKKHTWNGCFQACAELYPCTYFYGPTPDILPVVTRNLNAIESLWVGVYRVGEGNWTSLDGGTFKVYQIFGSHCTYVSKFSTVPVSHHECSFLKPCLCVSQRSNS
# RBBP9 inh: inhibitors of human serine hydrolase RBBP9 | recombinant RBBP9, FP-Rh probe fluorescence polarization | inhibition, % at 7.94 µM | 220,000 tested, 0.2% active | AID 1515;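 active means inhibition above the campaign mean of all tested compounds plus 3 SD, cut at about 14% in these data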;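 further: plate controls were DMSO wells with RBBP9 for no effect and wells lacking RBBP9 protein for full effect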
#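 System: RBBP9 protein / Buffer or medium: Tris/NaCl buffer pH 8.0 with 0.1% Pluronic / Probe or stimulus: Serine-hydrolase probe FP-Rh, 375 nM pre-mixing / Dosing: 7.94 µM single dose, 0.794% DMSO / Times: enzyme-compound preincubation 30 min, then probe labeling 45 min, 25 °C / Technique: fluorescence polarization (mP), excitation 525 nm, emission 598 nm / Replication: singlicate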
# 14-3-3 Bad inh: disrupts binding of bovine 14-3-3 zeta to phospho-Bad peptide | inhibition, % at 21.7 µM | 220,000 tested, 0.71% active | AID 781 | P63103 | TR-FRET 14-3-3zeta/Dy647-pBad peptide displacement, 1 h;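 active means inhibition above about 70%, limit read from the data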;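 further: 0% = full 14-3-3 plus peptide FRET controls and 100% = background without 14-3-3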
# Target sequence (P63103 whole entry, looked up): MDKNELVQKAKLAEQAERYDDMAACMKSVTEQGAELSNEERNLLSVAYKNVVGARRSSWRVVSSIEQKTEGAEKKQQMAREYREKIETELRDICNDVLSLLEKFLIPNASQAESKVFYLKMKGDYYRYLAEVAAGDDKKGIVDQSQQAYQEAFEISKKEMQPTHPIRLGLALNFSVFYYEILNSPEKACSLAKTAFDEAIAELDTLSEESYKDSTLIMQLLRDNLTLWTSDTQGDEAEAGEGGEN
# p47phox inh: blocks human p47phox regulatory protein of NADPH oxidases. p47phox/p22phox peptide binding, fluorescence polarization, 2 h. inhibition, % at 24.7 µM. 220,000 tested, 0.53% active. AID 1274;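 further: 0% = p47phox with labelled peptide and 100% = labelled peptide alone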
# The depositor's hits bear a star; . = no result shown; [ ] = another dose, or the depositor's remark. The list is not random: actives were taken first. Their share in the collection is about 3.7%.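 How the source made its calls, unless noted: active means inhibition above about 30% (limit read from the data); inactive means the rest.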
SMILES,WT yeast gro inh,eIF4E-4G inh,EBV gp42 inh,RBBP9 inh,14-3-3 Bad inh,p47phox inh
CN1C(=O)/C(=C\N2CCc3ccccc32)C(=O)NC1=S,11,4,90*,-8,-9,-171
Cc1cc(/C=C2/C(=O)NC(=O)N(c3ccc(Br)cc3)C2=O)c(C)n1C,.,2,20,0,-4,-122
CCC(=O)OC1(Cc2ccc(CC)cc2)CC(C)N(C)CC1C (stereo unspecified),.,-2,-2,-6,47,2
CC(=NCCC1=CCCCC1)c1c(O)n(-c2ccccc2)c(=O)[nH]c1=O,.,3,-14,-3,-8,-7
CNC(=O)OCCc1n(C)cc[n+]1C,-13,1,-27,-2,-26,-4
CC(=NCc1cccnc1)c1c(O)n(-c2ccc(Cl)cc2)c(=O)[nH]c1=O,.,4,-5,-2,1,-5
COc1ccc(C2=NCC(=S)Nc3ccc(Cl)cc32)cc1Cl,7,-1,-7,-12,-6,0
CCCC(=O)NC(Oc1ccccc1Cl)C(Cl)(Cl)Cl (stereo unspecified),10,2,-20,1,77*,-8
Cc1c(C(c2ccc(Cl)cc2Cl)c2c(O)c3ccccc3oc2=O)c(=O)n(-c2ccccc2)n1C (stereo unspecified),75*,-2,7,-9,9,7
O=C(c1cccc2ccccc12)C1CCCN(C2CCC2)C1 (stereo unspecified),4,0,-5,-10,-11,-3
CCOC(=O)C(O)(c1ccc(NC(=S)NC(=O)c2ccc(Cl)cc2Cl)c(C)c1)C(F)(F)F (stereo unspecified),77*,-7,7,-18,0,-2
O=C(NC1CCCCC1)Oc1cc2oc(=O)sc2cc1Cl,.,-1,7,0,-5,-6
CC(C)(C)C(=O)NC1CCSC1=O (stereo unspecified),-11,-8,6,1,-8,3
CCC(C)N1CCN(C(=O)Cc2ccccc2)CC1 (stereo unspecified),-2,0,2,-11,80*,-8
CC(=O)OC1N=C(c2ccccc2)c2cc(Br)ccc2N(C)C1=O (stereo unspecified),9,-1,-13,1,6,32*
CCn1c(O)c(C=Nc2ccc(N3CCOCC3)cc2)c(=O)n(CC)c1=S,-11,-5,177*,11,-9,-197
O=C(COC(=O)c1ccc(O)cc1)Nc1ccc(Cl)cc1C(=O)c1ccccc1,77*,-1,3,-9,-5,-16
Cc1nn(Cc2ccc(Cl)cc2Cl)c(Cl)c1C(=O)NC1CCCc2ccccc21 (stereo unspecified),12,1,-15,-4,-16,-9
CSc1ccc(C(c2c(O)c3ccccc3oc2=O)c2c(C)n(C)n(-c3ccccc3)c2=O)cc1 (stereo unspecified),-72,-4,14,0,-21,-12
COc1ccc(Br)cc1CN1CCN(C(=O)Cc2ccccc2)CC1,-1,-16,-27,-3,86*,-4
COc1cccc(NP(=O)(Oc2ccc(Cl)cc2)Oc2ccc(Cl)cc2)c1,63*,15,-2,-2,8,11
CN(C)C(=O)Oc1ccc(Br)c2ccccc12,-3,0,-5,0,-5,7
COc1ccc(C)cc1NC1=NC(C)(C)CS1,24,-4,3,6,-17,-9
O=C(c1ccncc1)C12CN3CN(CN(C3)C1)C2,-3,-1,3,-6,85*,-19
COc1ccc(CCNCc2ccccn2)cc1OC,-1,4,-10,-9,75*,-1
SMILES,WT yeast gro inh,eIF4E-4G inh,EBV gp42 inh,RBBP9 inh,14-3-3 Bad inh,p47phox inh
CCc1nnc(NS(=O)(=O)c2ccc(N=Cc3c(O)n(-c4ccc(Cl)cc4)c(=O)[nH]c3=O)cc2)s1,-14,2,4,-10,-18,-4
COc1ccc(N2C(=O)/C(=C/C=C/c3ccccc3[N+](=O)[O-])C(=O)NC2=S)cc1,-11,36*,8,-10,46,-19
N=c1c2c(n(Cc3ccc(Cl)cc3Cl)c3c1CCC3)CCCC2,70*,5,-15,-5,-9,-5
COc1ccc([N+](=O)[O-])cc1N=Cc1c(O)n(CCc2ccccc2)c(=O)n(C(C)C)c1=O,21,3,-10,-14,8,-17
O=c1cccc2n1C[C@H]1C[C@@H]2CN2CCCC[C@@H]12,.,-13,-11,3,3,-10
CC(C)(C)c1cc([N+](=O)[O-])cc(C(C)(C)C)c1O,81,1,-32,-7,-7,-7
OC1/C(=C/c2ccc(Cl)cc2Cl)N2CCC1CC2 (stereo unspecified),4,1,-12,2,1,-3
CCOC(=O)c1c(NC(NC(=O)CF)C(Cl)(Cl)Cl)sc2c1CCCC2 (stereo unspecified),69*,4,7,-7,5,-2
CCn1nc(-c2cccs2)nc2c(=O)n(C)c(=O)nc1-2,96,-5,7,.,-5,-5
CN1CCN(c2ccc([N+](=O)[O-])c(SCCO)c2)CC1,-7,-2,0,-3,-9,-2
CN1C(=O)/C(=C/c2cccn2-c2ccc3ccccc3c2)C(=O)NC1=S,27,9,-6,0,25,-47
C/C(=N\N1CCCCCC1)c1c(O)n(C2CCCCC2)c(=O)[nH]c1=O,.,45*,-5,-8,-16,-1
O=P1(Oc2ccccc2)CC=C[C@H](COCc2ccccc2)O1 (stereo partly specified),.,-4,-17,.,-3,-8
CC(C)[C@H]1C(=O)N2CCC[C@H]2[C@]2(O)O[C@](NC(=O)[C@@H]3C=C4c5cccc6[nH]cc(c56)C[C@H]4N(C)C3)(C(C)C)C(=O)N12,14,6,112*,-7,-3,12
CC(C)[C@@]1(NC(=O)[C@@H]2C=C3c4cccc5[nH]cc(c45)C[C@H]3N(C)C2)O[C@@]2(O)[C@@H]3CCCN3C(=O)[C@H](Cc3ccccc3)N2C1=O,21,1,112*,-5,2,17
COc1ccccc1N(CC(=O)NC1CCCCC1)C(=O)c1cnn(C(C)C)c1,-15,-4,-8,3,2,33*
CN1C[C@H](CO)C=C2c3cccc4[nH]cc(c34)C[C@H]21,-1,7,58*,-10,11,14
CC(=O)N1CN2CN(C(C)=O)CC(C(=O)c3ccccc3)(C2)C1,-2,5,-3,-7,3,-5
Nc1cc2nc3ccccc3nc2cc1N,.,36*,179*,3,18,6
CCOC(=O)c1c(NC(=O)c2c(N)n(CCCOC)c3nc4ccccc4nc23)sc2c1CCCC2,-15,7,-22,-5,1,-27
COC(=O)C(O)(c1ccc(NC(=S)NC(=O)c2ccc(Cl)cc2Cl)c(C)c1)C(F)(F)F (stereo unspecified),75*,-4,6,-10,-7,-17
O=c1cccc2n1CC1CC2CN(Cc2c(F)cccc2Cl)C1 (stereo unspecified),-15,2,-20,-4,77*,-29
O=c1c2ccccc2[nH]c(=S)n1-c1ccc2c(c1)OCO2,63*,1,-21,0,6,-9
